# Test results as given in ChEMBL document CHEMBL5120974, “Antitubercular Activity of Novel 2-(Quinoline-4-yloxy)acetamides with Improved Drug-Like Properties” (ACS Med Chem Lett, 2022).
# Experiments:
# [1] = test system: Mycobacterium tuberculosis; test: Antitubercular activity against Mycobacterium tuberculosis H37Rv assessed as bacterial growth inhibition incubated for 7 days by resazurin assay; assay type: functional; conditions: 168 h, time 7 day
# [2] = Selectivity index, ratio of CC50 for cytotoxicity against African green monkey Vero cells to MIC for antitubercular activity against Mycobacterium tuberculosis H37Rv; assay type: toxicity, cell-based
# In short: (§1)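 SI = CC₅₀/MIC, with the MIC taken against H37Rv. CC₅₀ is the concentration that cuts cell viability by 50%, from cells exposed for 72 h. Viability was read by both MTT (mitochondrial activity) and neutral red uptake (lysosomal integrity).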
# [3] = test system: Mycobacterium tuberculosis; test: Antitubercular activity against Mycobacterium tuberculosis H37Rv infected in mouse RAW 264.7 cells assessed as reduction on bacterial colony growth at 2.5 uM incubated for 2 to 3 weeks; assay type: functional; conditions: time 2-3 weeks
# In short: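 Mtb growth inside macrophages (in vitro infection model) was tested with compounds at 2.5 μM; the untreated control got 0.5% DMSO vehicle. Read-out was log₁₀ CFU/well, given as mean ± standard deviation and compared with the untreated group by Dunnett post-test (P < 0.05).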
# [4] = Selectivity index, ratio of CC50 for cytotoxicity against human HepG2 cells to MIC for antitubercular activity against Mycobacterium tuberculosis H37Rv; assay type: toxicity, cell-based; in short: as §1
# HepG2 = test: Cytotoxicity against human HepG2 cells assessed as reduction in cell viability incubated for 72 hrs by MTT assay; assay type: functional
# In short: (§2)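 HepG2 and Vero cells were exposed to compound for 72 h, with viability read by MTT (mitochondrial activity) and neutral red uptake (lysosomal integrity). CC₅₀ is the concentration reducing cell viability by 50%.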
# [5] = Cytotoxicity against African green monkey Vero cells assessed as reduction in cell viability incubated for 72 hrs by MTT assay; assay type: toxicity, cell-based; conditions: chlorocebus sabaeus; in short: as §2
# [6] = Chemical stability of the compound in pH 7.4 PBS assessed as remaining product at 10 uM incubated for 24 hrs by HPLC-MS/MS analysis; assay type: physicochemical; conditions: PBS pH 7.4, pH 7.4, read-out: Stability
# In short: (§3)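 Compound incubated 24 h at 37 °C in 0.1 M HCl (pH 1.2), PBS (pH 7.4) or 0.1 M NH₄HCO₃ (pH 9.1). Result is reported as percentage of compound remaining after incubation.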
# [7] = Apparent oral clearance in mouse plasma at 121.6 mg/kg,po by HPLC analysis; assay type: ADME, organism-based
# In short: (§4)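 Mouse pharmacokinetics after a single intravenous dose of 25 mg/kg (61.6 μmol/kg) or an oral dose of 121.6 mg/kg (300 μmol/kg). Plasma drug concentrations were quantified over time, including a 24 h sample after oral dosing. Oral bioavailability was estimated by comparing the two routes.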
# [8] = Clearance in mouse plasma at 121.6 mg/kg,po by HPLC analysis; assay type: ADME, organism-based; in short: as §4
# [9] = Inter-compartmental clearance in mouse plasma at 25 mg/kg,iv by HPLC analysis; assay type: ADME, organism-based; conditions: in vivo; in short: as §4
# [10] = Volume of distribution at steady state in mouse plasma at 121.6 mg/kg,po by HPLC analysis; assay type: ADME, organism-based; conditions: in vivo; in short: as §4
# [11] = Terminal half life in mouse plasma at 25 mg/kg,iv by HPLC analysis; assay type: ADME, organism-based; conditions: read-out: beta t1/2; in short: as §4
# [12] = Oral bioavailability in mouse plasma at 121.6 mg/kg by HPLC analysis; assay type: ADME, organism-based; in short: as §4
# [13] = Metabolic stability in rat liver microsomes assessed as half life measured upto 30 min by HPLC-MS/MS analysis; assay type: ADME, Microsome
# [14] = Permeability of the compound at 10 uM measured after 5 hrs by PAMPA based HPLC-MS/MS analysis; assay type: ADME; conditions: read-out: permeability
# [15] = Metabolic stability in rat liver microsomes assessed as intrinsic clearance measured upto 30 min by HPLC-MS/MS analysis; assay type: ADME, Microsome; conditions: read-out: CLH
# [16] = Absorption rate constant in mouse plasma at 121.6 mg/kg,po by HPLC analysis; assay type: ADME, organism-based; conditions: in vivo; in short: as §4
# [17] = Apparent oral volume of distribution in mouse plasma at 121.6 mg/kg,po by HPLC analysis; assay type: ADME, organism-based; in short: as §4
# [18] = Solubility of the compound in HCl at pH 1.2 incubated for 4 hrs by liquid chromatography; assay type: physicochemical; conditions: HCl pH 1.2, pH 1.2
# [19] = Volume of distribution at steady state in mouse plasma at 25 mg/kg,iv by HPLC analysis; assay type: ADME, organism-based; conditions: read-out: Vdss; in short: as §4
# [20] = Terminal half life in mouse plasma at 121.6 mg/kg,po by HPLC analysis; assay type: ADME, organism-based; conditions: read-out: beta t1/2; in short: as §4
# [21] = Chemical stability of the compound in pH 9.1 NH4HCO3 assessed as remaining product at 10 uM incubated for 24 hrs by HPLC-MS/MS analysis; assay type: physicochemical; conditions: NH4HCO3 pH 9.1, pH 9.1, read-out: Stability; in short: as §3
# [22] = Clearance in mouse plasma at 25 mg/kg,iv by HPLC analysis; assay type: ADME, organism-based; in short: as §4
# [23] = Cmax in mouse plasma at 121.6 mg/kg,po by HPLC analysis; assay type: ADME, organism-based; design: dose 121.6 mg/kg, route po; in short: as §4
# [24] = Solubility of the compound in PBS at pH 7.4 incubated for 4 hrs by liquid chromatography; assay type: physicochemical; conditions: PBS pH 7.4, pH 7.4
# [25] = Chemical stability of the compound in pH 1.2 HCL assessed as remaining product at 10 uM incubated for 24 hrs by HPLC-MS/MS analysis; assay type: physicochemical; conditions: HCl pH 1.2, pH 1.2, read-out: Stability; in short: as §3
# [26] = Plasma concentration in mouse plasma at 121.6 mg/kg,po measured after 24 hrs by HPLC analysis; assay type: ADME, organism-based; in short: as §4
smiles,measurement,setting,value
COc1ccc2nc(C)cc(OCC(=O)Nc3ccccc3OC)c2c1,MIC,[1],0.44 µM
COc1ccc2nc(C)cc(OCC(=O)Nc3ccc4ccccc4c3)c2c1,MIC,[1],0.05 µM
CCCc1ccc(NC(=O)COc2cc(C)nc3ccc(OC)cc23)cc1,MIC,[1],0.05 µM
Cc1cc(OCC(=O)Nc2ccc(N3CCCCC3)cc2)c2cc(Cl)ccc2n1,MIC,[1],0.75 µM
COc1ccc2nc(C)cc(OCC(=O)N[C@H]3C[C@H]4C[C@@H]([C@@H]3C)C4(C)C)c2c1,MIC,[1],3.3 µM
Cc1cc(OCC(=O)Nc2ccc(N3CCCCC3)cc2)c2cc(Br)ccc2n1,MIC,[1],0.68 µM
COc1ccc2nc(C(F)(F)F)cc(OCC(=O)Nc3ccc(N4CCCCC4)cc3)c2c1,MIC,[1],0.17 µM
COc1ccc2nc(C)cc(OCC(=O)Nc3ccc(N4CCSCC4)cc3)c2c1,MIC,[1],0.37 µM
COc1ccc2nc(C)cc(OCC(=O)NC3CCC3)c2c1,MIC,[1],33.3 µM
CCc1cc(OCC(=O)Nc2ccc(N3CCCCC3)cc2)c2cc(OC)ccc2n1,selectivity ratio,[2],> 105
same,Activity,[3],4.13 log10CFU
same,MIC,[1],0.19 µM
same,selectivity ratio,[4],> 105
same,CC50,HepG2,> 20 µM
same,CC50 at 72 h,[5],> 20 µM
COc1ccc2nc(C)cc(OCC(=O)NC3CCCCC3C)c2c1 (centres undefined),MIC,[1],14.6 µM
COc1ccc2nc(C)cc(OCC(=O)NC3CCCCC3)c2c1,MIC,[1],7.6 µM
COc1ccc2nc(C)cc(OCC(=O)NCC3CCCCC3)c2c1,MIC,[1],7.3 µM
COc1ccc2nc(C)cc(OCC(=O)N[C@@H]3C[C@@H]4C[C@H]([C@H]3C)C4(C)C)c2c1,MIC,[1],26.1 µM
COc1ccc2nc(C)cc(OCC(=O)NC3CCCCCC3)c2c1,MIC,[1],3.7 µM
COc1ccc2nc(C)cc(OCC(=O)NC3CCCC3)c2c1,MIC,[1],15.9 µM
CCc1cc(OCC(=O)Nc2ccc(N3CCCCC3)cc2)c2cc(Br)ccc2n1,MIC,[1],0.34 µM
CCc1cc(OCC(=O)Nc2ccc(N3CCCCC3)cc2)c2cc(Cl)ccc2n1,MIC,[1],0.37 µM
COc1ccc2nc(C)cc(OCC(=O)NC3C4CC5CC(C4)CC3C5)c2c1 (centres undefined),MIC,[1],6.6 µM
COc1ccc2nc(C)cc(OCC(=O)N[C@H](C)C3CCCCC3)c2c1,MIC,[1],> 14 µM
COc1ccc2nc(C)cc(OCC(=O)Nc3ccc(N4CCCCC4)cc3)c2c1,selectivity ratio,[2],> 222
same,"remaining at 24 h, 10 µM",[6],100%
same,Activity,[3],4.13 log10CFU
same,CL/F,[7],3.77 mL/min/kg
same,CL/F,[8],1.92 mL/min/kg
same,CL,[9],5.65 mL/min/kg
same,MIC,[1],0.09 µM
same,Vdss,[10],0.234 L/kg
same,half-life,[11],2.27 h
same,bioavailability,[12],51%
same,half-life,[13],2.93 h
same,"Papp at 5 h, 10 µM",[14],4.5 ×10⁻⁶ cm/s
same,CLint scaled,[15],7.5 mL/min/kg
same,selectivity ratio,[4],> 222
same,CC50,HepG2,> 20 µM
same,Ka,[16],3.01 h⁻¹
same,Vd/F,[17],0.46 L/kg
same,solubility at 4 h,[18],> 2500 µM
same,Vd,[19],0.304 L/kg
same,half-life,[20],1.72 h
same,"remaining at 24 h, 10 µM",[21],62.1%
same,clearance,[22],1.47 mL/min/kg
same,Cmax,[23],8300 ng/mL
same,solubility at 4 h,[24],31.4 µM
same,CC50 at 72 h,[5],> 20 µM
same,"remaining at 24 h, 10 µM",[25],58.3%
same,concentration at 24 h,[26],1140 ng/mL
O=C(COc1cc(C(F)(F)F)nc2ccc(Br)cc12)Nc1ccc(N2CCCCC2)cc1,MIC,[1],78.7 µM
COc1ccc2nc(C)cc(OCC(=O)Nc3ccc(N4CCOCC4)cc3)c2c1,MIC,[1],3.1 µM
O=C(COc1cc(C(F)(F)F)nc2ccc(Cl)cc12)Nc1ccc(N2CCCCC2)cc1,MIC,[1],86.2 µM
COc1ccc2nc(C)cc(OCC(=O)N[C@@H](C)C3CCCCC3)c2c1,MIC,[1],> 14 µM
COc1ccc2nc(C)cc(OCC(=O)NC3CCC(C)CC3)c2c1 (centres undefined),MIC,[1],7.3 µM
NNC(=O)c1ccncc1 [ISONIAZID],MIC,[1],2.3 µM
CO[C@H]1/C=C/O[C@@]2(C)Oc3c(C)c(O)c4c(O)c(c(/C=N/N5CCN(C)CC5)c(O)c4c3C2=O)NC(=O)/C(C)=C\C=C\[C@H](C)[C@H](O)[C@@H](C)[C@@H](O)[C@@H](C)[C@H](OC(C)=O)[C@@H]1C [RIFAMPIN],MIC,[1],0.05 µM
